Screening data (PubChem)
Only some compounds are listed: those with a hit (about 3% of all), similar ones and a draw of the others.
UBC13 inh – inhibitors of human UBC13 polyubiquitin chain formation | P61088 | TR-FRET | inhibition, % at 20 µM | 330,000 tested, 0.47% active | AID 485273; in the data active means inhibition above about 45%, passing the limit was not always enough
MPTP inh – permeability transition pore inhibition; isolated mouse mitochondria, Ca2+ swelling absorbance, 30 min; inhibition, % at 10 µM; 360,000 tested, 1.4% active; AID 602449;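 active means inhibition of 50% or more, scaled per plate between neutral and stimulator controls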;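 further: 0% = DMSO wells given calcium and 100% = 1 mM EGTA wells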
MIN6 prolif – induces beta-cell replication in MIN6 cells; MIN6 cells proliferation, ATPlite luminescence, 48 h; cells starved in 0.2% serum; 100% = growth in 10% serum; proliferation, % at 10 µM; 330,000 tested, 0.29% active;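 active means compounds whose signal lies at least 3.5 SD above the mean of all wells on their plate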;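 further: 0% = DMSO-treated cells in low-serum medium and 100% = 10% serum control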
Apaf-1 inh – inhibitors of human Apaf-1 apoptosome; O14727; reconstituted apoptosome caspase-3 activity, DEVD-Rh110 fluorescence; inhibition, % at 20 µM; 330,000 tested, 0.71% active; active means inhibition of at least 40% at 20 µM;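 further: plate controls were DMSO wells for no effect and DEVD-CHO caspase inhibitor wells for full effect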
Target sequence (O14727 whole entry, looked up): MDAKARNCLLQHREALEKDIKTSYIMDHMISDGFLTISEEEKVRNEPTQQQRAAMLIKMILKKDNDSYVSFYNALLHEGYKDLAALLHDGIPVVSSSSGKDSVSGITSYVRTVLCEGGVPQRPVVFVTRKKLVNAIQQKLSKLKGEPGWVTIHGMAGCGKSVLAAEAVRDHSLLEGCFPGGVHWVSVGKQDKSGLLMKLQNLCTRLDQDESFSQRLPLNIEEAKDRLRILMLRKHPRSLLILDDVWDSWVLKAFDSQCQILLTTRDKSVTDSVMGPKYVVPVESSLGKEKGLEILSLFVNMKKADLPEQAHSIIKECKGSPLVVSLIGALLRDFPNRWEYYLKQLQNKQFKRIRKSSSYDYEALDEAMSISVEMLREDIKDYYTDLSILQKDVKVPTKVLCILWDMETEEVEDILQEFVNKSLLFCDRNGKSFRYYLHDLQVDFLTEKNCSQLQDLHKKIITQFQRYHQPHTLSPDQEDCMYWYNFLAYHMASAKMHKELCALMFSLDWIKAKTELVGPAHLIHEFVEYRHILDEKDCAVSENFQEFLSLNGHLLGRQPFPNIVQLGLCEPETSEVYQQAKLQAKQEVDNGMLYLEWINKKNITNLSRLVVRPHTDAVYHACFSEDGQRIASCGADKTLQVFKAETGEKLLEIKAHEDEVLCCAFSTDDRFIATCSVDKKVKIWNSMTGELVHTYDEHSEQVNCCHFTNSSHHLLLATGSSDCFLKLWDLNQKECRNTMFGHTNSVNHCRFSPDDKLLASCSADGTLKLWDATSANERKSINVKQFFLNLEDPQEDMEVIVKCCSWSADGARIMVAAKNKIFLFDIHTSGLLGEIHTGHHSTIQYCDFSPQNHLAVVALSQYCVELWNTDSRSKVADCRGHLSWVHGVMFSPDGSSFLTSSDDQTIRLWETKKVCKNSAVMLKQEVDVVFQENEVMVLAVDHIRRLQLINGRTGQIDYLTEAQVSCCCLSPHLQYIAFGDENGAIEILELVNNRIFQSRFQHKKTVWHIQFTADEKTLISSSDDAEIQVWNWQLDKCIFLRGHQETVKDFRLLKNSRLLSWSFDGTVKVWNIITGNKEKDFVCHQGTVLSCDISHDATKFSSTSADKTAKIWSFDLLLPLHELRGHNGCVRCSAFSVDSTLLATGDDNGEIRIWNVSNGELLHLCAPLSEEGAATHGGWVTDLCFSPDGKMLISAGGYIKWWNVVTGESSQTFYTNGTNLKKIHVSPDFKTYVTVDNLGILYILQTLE
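Material: reconstituted apoptosome with Apaf-1, cytochrome c, caspase-9, procaspase-3, dATP. Technique: Rh110 fluorescence intensity. Buffer or medium: pH 7.5 Hepes buffer with CHAPS, BSA, DTT. Times: 30 min plus 50 min, RT.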
Granule exo inh – lytic granule exocytosis inhibition | TALL-104 LAMP-1 surface exposure, flow cytometry; cells stimulated with thapsigargin and PMA | inhibition, % at 10 µM | 360,000 tested, 0.66% active;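 active means inhibition above about 55%, limit read from the data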
iPSC survival up – hiPSC single-cell survival enhancement | ATPlite luminescence; 100% = ROCK inhibitor wells, 0% = DMSO | survival enhancement, % at 20 µM | 360,000 tested, 0.044% active | AID 602274; in the data active means survival enhancement above about 18%;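 further: cells exposed to compounds for 16 hours before the ATP read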
Apaf-1 inh conf2 – confirmation of Apaf-1 inhibitors; shares compounds with Apaf-1 inh; reconstituted apoptosome, caspase-3 DEVD-Rh110 fluorescence; inhibition, % at 20 µM; 1,800 tested, 25% active; AID 504614;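 active means mean inhibition of at least 40% at 20 µM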;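 further: plate controls were DMSO wells for no effect and DEVD-CHO caspase inhibitor control wells for full effect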
Rh110 interf inh – Rh110 signal interference in Apaf-1 inhibitor counter-screen; shares compounds with Apaf-1 inh; Rh110 fluorescence interference, quenched caspase reaction; activation (fluorescence interference), % at 20 µM; 1,800 tested, under 10 active; AID 504615;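 active means signal rise of 40% or more at 20 µM, treated as a fluorescence artifact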
Apaf1 inh interf – counter-screen for Apaf-1 inhibitors: fluorescence interference, dose response; shares compounds with Apaf-1 inh; fluorescence interference counterscreen, Apaf-1 assay format; IC50, µM; 460 tested, under 10 active; AID 588538; call rule not given here
* = called active by the depositor; x = not tested or not shown.

SMILES | UBC13 inh | MPTP inh | MIN6 prolif | Apaf-1 inh | Granule exo inh | iPSC survival up | Apaf-1 inh conf2 | Rh110 interf inh | Apaf1 inh interf
CC(=O)Nc1cccc(C(=O)NNC(=O)c2ccccc2-n2cccc2)c1 | 4 | -1 | 1 | -5 | 23 | 4 | x | x | x
COc1ccc(/C=N/NC(=O)c2nn(-c3ccccc3)c(=O)c3c(N)scc23)cc1 | -30 | 0 | -5 | 61* | -2 | 0 | 40* | 1 | >100
Cc1ccc(S(=O)(=O)NCc2ccccc2)cc1C(=O)N1CCN(c2ccccc2)CC1 | 27 | 0 | -4 | 58* | -1 | 0 | 40 | 8 | x
CN(C)c1ncc(C2=C(Cl)C(=O)C(N3CCCC3)=C(Cl)C2=O)s1 | -57 | 8 | -6 | 83* | 1 | 0 | 42* | 3 | >100
COCCn1c(=S)[nH]c2cc(C(=O)N3CCc4ccccc43)ccc2c1=O | 0 | 9 | -5 | 4 | -1 | -1 | x | x | x
COc1ccc(/C=N/NC(=O)c2nn(-c3ccc(Cl)cc3)c(=O)c3c(N)scc23)cc1 | -35 | -3 | -3 | 54* | 0 | -2 | 26 | 4 | x
c1ccc(Nc2nc(NCC3CCCO3)c3ccccc3n2)cc1 (configuration not stated) | 41 | 10 | -3 | 13 | 0 | -2 | x | x | x
Cc1ccccc1C(=O)NC(=S)NCc1ccccc1 | 7 | 0 | -5 | 9 | -3 | 1 | x | x | x
Oc1ccc(/C=N/Nc2cc(N3CCCC3)nc(N3CCCC3)n2)cc1 | -11 | -1 | -4 | 97* | 53 | 0 | 100* | 12 | >100
Cc1cccc(C)c1NC(=O)CN1CCN(CCCC(c2ccc(F)cc2)c2ccc(F)cc2)CC1 | 35 | 4 | -8 | 51* | 18 | 1 | 19 | 11 | x
Cc1ccccc1NC(=O)CC1C(=O)Nc2ccccc2N1CC(=O)N(C)C1CCS(=O)(=O)C1 (configuration not stated) | -12 | -1 | 0 | 4 | 2 | 0 | x | x | x
CCN(CC)c1ccc(N=Cc2ccc([N+](=O)[O-])o2)cc1 | -129 | 8 | -6 | 56* | -6 | -3 | 27 | 10 | x
COc1ccc(Nc2ccc3c(c2)=NC2(CCCCC2)[N+]=3[O-])cc1 | -271 | 8 | -5 | 80* | 14 | -5 | 70* | 12 | >100
CCOc1ccc(CCN2C(=O)C(=O)N([C@@H](CC(C)C)CN3CCC[C@H]3CN3C(=O)C(=O)NC[C@@H]3CC(C)C)C[C@@H]2CC(C)C)cc1 | x | -1 | x | x | 10 | 1 | x | x | x
CCN(c1ccccc1)S(=O)(=O)c1cccc(C(=O)NCCN2CCOCC2)c1 | 24 | -2 | -6 | 44* | 12 | 3 | 6 | 8 | x
COc1ccc2ccccc2c1C(O)c1nccn1C (configuration not stated) | -35 | 1 | -1 | 41* | 0 | 4 | 10 | -2 | x
COc1ccccc1C(=O)NCCN=C1NS(=O)(=O)c2ccccc21 | 11 | 0 | -5 | -6 | -9 | 1 | x | x | x
Cc1ccc(-c2c(C(=O)O)c3ccccc3[nH]c2=O)cc1 | -3 | 0 | 0 | 2 | 9 | 2 | x | x | x
CC1=C(C(=O)N(C)C)CC(CC(=O)NC2CCCCC2)C(=O)N1CCC1=CCCCC1 (configuration not stated) | x | 0 | x | x | 2 | 1 | x | x | x
O=C(CN1C(=O)NC2(CCCCC2)C1=O)Nc1cccc(Cl)c1Cl | 1 | -1 | -3 | -12 | -1 | 0 | x | x | x
Cc1ccc(NS(=O)(=O)c2cc(C(=O)Nc3cccc([N+](=O)[O-])c3)ccc2C)cc1 | 14 | 38 | -5 | 7 | 9 | 0 | x | x | x
Cc1c(Cl)cccc1N=C1SCCN1C(=O)CN1C(=O)NC2(CCCC2)C1=O | 4 | 0 | -7 | 40* | 18 | 0 | 17 | -3 | x
CCCC[n+]1ccn(C2=C([O-])c3ccccc3C(=O)/C2=N\S(=O)(=O)c2ccc(Cl)cc2)c1 | -100 | 4 | -4 | 52* | 4 | 0 | 56* | 15 | >100
O=C1C(=O)c2c(C(=O)c3ccccc3)coc2-c2ccccc21 | -62 | 7 | -4 | 55* | 92* | -5 | 36 | 14 | x
